Results as given in ChEMBL document CHEMBL1140127, “Enantiomeric propanolamines as selective N-methyl-D-aspartate 2B receptor antagonists” (J Med Chem, 2008).
Calls of active or inactive are those of the source. The rule behind the calls is not given here.

How the values were obtained:
Rattus norvegicus [1] = test: Anticonvulsant activity in Sprague-Dawley rat assessed as inhibition of electroshock-induced tonic hind limb extension at 30 mg/kg, ip administered 30 mins before electroshock; assay type: functional, organism-based; set-up: dose 30 mg/kg; details: Hindlimb
How it was run: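 Male Sprague–Dawley rats, 100–125 g, with 1% lidocaine dropped into each conjunctiva before maximal electroshock. Compound given ip in DMSO 30 min before the stimulus. Tested on three consecutive days: untreated on days 1 and 3, compound on day 2. Duration of tonic hind limb extension scored visually. Vehicle served as negative control and carbamazepine 60 mg/kg as positive control. ANOVA with Bonferroni post hoc test.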

[2] = tested on: Glutamate receptor ionotropic, NMDA 2B (Rattus norvegicus), Q00960 [E201R]; test: Inhibition of rat NR1/NR2B(E201R) mutant receptor expressed in Xenopus oocytes at 100 nM by two electrode voltage clamp method; assay type: cell-based; details: Oocyte
[3] = biological target: Glutamate NMDA receptor; Grin1/Grin2b (Rattus norvegicus) (UniProt P35439+Q00960); test: Inhibition of rat wild type NR1/NR2B receptor expressed in Xenopus oocytes at 100 nM by two electrode voltage clamp method; assay type: cell-based; details: Oocyte
[4] = tested on: Glutamate receptor ionotropic, NMDA 1 (Rattus norvegicus), P35439 [H134A]; test: Inhibition of rat NR1(H134A)/NR2B mutant receptor expressed in Xenopus oocytes at 100 nM by two electrode voltage clamp method; assay type: cell-based; details: Oocyte
[5] = biological target: Voltage-gated inwardly rectifying potassium channel KCNH2 (Homo sapiens, UniProt Q12809); test: Displacement of [3H]astemizole from human ERG expressed in HEK293 cells
[6] = biological target: T1, Adrenergic receptor alpha-1 (Rattus norvegicus, UniProt P15823+P23944+P43140); test: Displacement of [3H]prazosin from alpha1 adrenergic receptor in rat brain; assay type: tissue-based
T1 sequence (P15823 whole entry): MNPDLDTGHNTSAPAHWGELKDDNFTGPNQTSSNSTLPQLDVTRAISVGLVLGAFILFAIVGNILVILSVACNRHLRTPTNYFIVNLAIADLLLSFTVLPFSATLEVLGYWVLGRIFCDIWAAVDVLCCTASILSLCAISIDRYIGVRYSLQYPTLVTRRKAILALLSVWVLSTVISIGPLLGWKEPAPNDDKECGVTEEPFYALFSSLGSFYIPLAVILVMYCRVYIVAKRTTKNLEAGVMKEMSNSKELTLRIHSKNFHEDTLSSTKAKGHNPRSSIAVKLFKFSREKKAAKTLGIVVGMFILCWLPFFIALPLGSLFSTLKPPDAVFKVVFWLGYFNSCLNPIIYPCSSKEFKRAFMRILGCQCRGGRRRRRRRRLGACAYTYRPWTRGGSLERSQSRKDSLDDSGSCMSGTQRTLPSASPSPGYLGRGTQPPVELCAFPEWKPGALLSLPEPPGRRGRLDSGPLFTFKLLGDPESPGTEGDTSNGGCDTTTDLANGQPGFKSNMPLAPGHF
T1 sequence (P23944 whole entry): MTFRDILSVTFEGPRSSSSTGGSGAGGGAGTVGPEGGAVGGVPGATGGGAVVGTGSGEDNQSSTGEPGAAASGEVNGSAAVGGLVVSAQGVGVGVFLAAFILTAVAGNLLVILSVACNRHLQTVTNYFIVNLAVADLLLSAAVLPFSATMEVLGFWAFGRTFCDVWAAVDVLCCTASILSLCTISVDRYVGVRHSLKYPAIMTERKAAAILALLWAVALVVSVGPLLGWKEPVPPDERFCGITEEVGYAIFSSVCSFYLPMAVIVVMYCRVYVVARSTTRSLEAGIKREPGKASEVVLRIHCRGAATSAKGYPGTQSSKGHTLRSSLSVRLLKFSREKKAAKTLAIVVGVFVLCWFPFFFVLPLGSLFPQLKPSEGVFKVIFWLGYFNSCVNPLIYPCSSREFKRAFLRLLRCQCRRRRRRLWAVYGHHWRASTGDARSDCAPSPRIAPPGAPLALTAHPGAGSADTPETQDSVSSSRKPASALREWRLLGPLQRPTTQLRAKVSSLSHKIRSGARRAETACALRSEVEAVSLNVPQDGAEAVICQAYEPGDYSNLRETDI
T1 sequence (P43140 whole entry): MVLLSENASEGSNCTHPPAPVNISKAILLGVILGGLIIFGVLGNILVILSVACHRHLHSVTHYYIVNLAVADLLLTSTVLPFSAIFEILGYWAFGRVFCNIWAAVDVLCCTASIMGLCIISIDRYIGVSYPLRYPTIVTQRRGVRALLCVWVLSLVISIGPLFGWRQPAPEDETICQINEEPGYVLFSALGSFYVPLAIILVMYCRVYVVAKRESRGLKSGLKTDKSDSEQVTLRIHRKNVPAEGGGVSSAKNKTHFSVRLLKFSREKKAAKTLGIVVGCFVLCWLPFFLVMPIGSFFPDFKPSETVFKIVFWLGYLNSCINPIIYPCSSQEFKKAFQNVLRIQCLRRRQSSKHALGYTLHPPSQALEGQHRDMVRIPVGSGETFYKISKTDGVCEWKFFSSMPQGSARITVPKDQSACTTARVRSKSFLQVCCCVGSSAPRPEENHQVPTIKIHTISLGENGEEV
How it was run: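 Rat brain membranes; displacement of [3H]-prazosin at 4–6 concentrations, each point in duplicate. IC50 from displacement curves fitted by nonlinear least-squares regression.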

[7] = biological target: Glutamate NMDA receptor; Grin1/Grin2b (Rattus norvegicus, UniProt P35439+Q00960); test: Inhibition of rat recombinant NR1/NR2B receptor expressed in Xenopus oocytes assessed as inhibition of glutamate and glycine-induced evoked current by two electrode voltage clamp method; assay type: cell-based, Oocyte
[8] = Half life in rat plasma at 4 mg/kg, iv administered as single dose by LC-MS/MS analysis; assay type: ADME, organism-based; set-up: dose 4 mg/kg, route intravenous
How it was run: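 Rats, n = 3, fasted overnight and given a single 4 mg/kg iv bolus via the tail vein in 2% dimethyl acetamide/98% 5% hydroxypropyl cyclodextrin. Blood collected into K-EDTA from the orbital plexus at 5, 30, 120 and 240 min. Plasma extracted with cold acetonitrile and analyzed by LC-MS/MS in MRM mode against a standard curve.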

Rattus norvegicus [9] = test: Effect on locomotor activity in Sprague-Dawley rat at 0.3 mg/kg, ip; assay type: functional; details: route intraperitoneal
How it was run: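 Rats habituated to the test room at least 30 min, then basal horizontal activity recorded 1 h in photobeam activity chambers. Animals then dosed ip and returned to the chamber for 2 h. Vehicle group run each day. Compared with vehicle by ANOVA with Dunnett's post hoc.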

Mus musculus [10] = test: Effect on motor coordination in mouse at 0.3 mg/kg, ip administered 20 mins prior to test after 5 days by rotarod test; assay type: ADME, organism-based; set-up: dose 0.3 mg/kg, route intraperitoneal; details: in vivo
How it was run: (§1)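 Accelerating rotarod: starts at 5 rpm, then after 10 s ramps 5 to 35 rpm over 5 min; latency to fall recorded automatically. Four trials daily, 25 min apart, for 5 days. On day 5 mice randomised and dosed ip (25% DMSO/75% saline, 5 mL/kg) 20 min before the first trial. Tester blinded; ANOVA with Dunnett's post hoc.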

Mus musculus [11] = test: Effect on motor coordination in mouse at 0.6 mg/kg, ip administered 20 mins prior to test after 5 days by rotarod test; assay type: ADME, organism-based; set-up: dose 0.6 mg/kg, route intraperitoneal; details: in vivo; how it was run: as §1

Sequence of Voltage-gated inwardly rectifying potassium channel KCNH2 (Q12809 whole entry): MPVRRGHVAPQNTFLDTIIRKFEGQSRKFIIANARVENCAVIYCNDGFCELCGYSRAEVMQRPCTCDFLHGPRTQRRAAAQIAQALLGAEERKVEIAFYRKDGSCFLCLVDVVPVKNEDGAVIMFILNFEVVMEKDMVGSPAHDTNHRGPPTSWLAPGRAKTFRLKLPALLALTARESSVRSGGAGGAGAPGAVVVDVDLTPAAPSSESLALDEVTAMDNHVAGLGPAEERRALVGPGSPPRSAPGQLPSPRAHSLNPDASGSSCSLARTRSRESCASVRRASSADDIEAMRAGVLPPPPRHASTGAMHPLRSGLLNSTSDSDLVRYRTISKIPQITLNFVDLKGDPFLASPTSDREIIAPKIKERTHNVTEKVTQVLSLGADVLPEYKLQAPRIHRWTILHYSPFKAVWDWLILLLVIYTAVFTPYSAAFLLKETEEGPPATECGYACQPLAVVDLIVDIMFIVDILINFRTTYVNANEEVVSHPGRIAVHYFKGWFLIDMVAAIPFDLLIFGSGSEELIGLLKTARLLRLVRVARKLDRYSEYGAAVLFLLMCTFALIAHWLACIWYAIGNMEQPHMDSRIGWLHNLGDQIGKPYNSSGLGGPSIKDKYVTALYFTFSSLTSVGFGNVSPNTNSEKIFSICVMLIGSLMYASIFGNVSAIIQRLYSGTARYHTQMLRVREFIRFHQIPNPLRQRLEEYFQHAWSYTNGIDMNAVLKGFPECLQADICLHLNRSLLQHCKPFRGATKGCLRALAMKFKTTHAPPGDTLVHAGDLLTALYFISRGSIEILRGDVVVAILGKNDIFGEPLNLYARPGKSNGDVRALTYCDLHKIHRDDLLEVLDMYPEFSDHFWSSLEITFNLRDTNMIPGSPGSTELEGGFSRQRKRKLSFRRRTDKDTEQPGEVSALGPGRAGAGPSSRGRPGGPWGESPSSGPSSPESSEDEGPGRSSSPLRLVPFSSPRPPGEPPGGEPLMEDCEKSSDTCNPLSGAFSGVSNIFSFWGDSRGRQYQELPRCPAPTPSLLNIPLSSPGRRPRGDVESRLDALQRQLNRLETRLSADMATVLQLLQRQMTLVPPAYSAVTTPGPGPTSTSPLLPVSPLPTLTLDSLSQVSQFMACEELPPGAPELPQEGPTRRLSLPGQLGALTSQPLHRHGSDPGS

CN(CCc1ccc(Cl)c(Cl)c1)CC(O)COc1ccc(NS(C)(=O)=O)cc1 (racemic)
Activity (Rattus norvegicus [1]): Active
inhibition [2]: 4.2%
inhibition [3]: 67.1%
inhibition [4]: 8.9%

CS(=O)(=O)Nc1ccc(OC[C@@H](O)CNCCc2ccc(F)c(F)c2)cc1
IC50 [5]: 1.63 µM
IC50 [6]: > 10 µM
IC50 [7]: 0.357 µM

CS(=O)(=O)Nc1ccc(OC[C@@H](O)CN(CCc2ccc(Cl)c(Cl)c2)Cc2cccc(O)c2)cc1
half-life [8]: 36 min
IC50 [6]: > 10 µM
IC50 [7]: 0.238 µM

Cc1ccc(CCNC[C@H](O)COc2ccc(NS(C)(=O)=O)cc2)cc1C
IC50 [5]: 2.4 µM
IC50 [6]: 2.2 µM
IC50 [7]: 0.207 µM

CCCCN(CCc1ccc(Cl)c(Cl)c1)C[C@H](O)COc1ccc(NS(C)(=O)=O)cc1
half-life [8]: 36 min
IC50 [6]: 4.9 µM
IC50 [7]: 0.421 µM

CCN(CCc1ccc(Cl)c(Cl)c1)C[C@H](O)COc1ccc(NS(C)(=O)=O)cc1
half-life [8]: 36 min
IC50 [6]: 3.5 µM
IC50 [7]: 0.096 µM

C[C@]12N[C@H](Cc3ccccc31)c1ccccc12 [DIZOCILPINE]
Activity (Rattus norvegicus [9]): 38233
Activity (Mus musculus [10]): Toxic
Activity (Mus musculus [11]): Toxic

CS(=O)(=O)Nc1ccc(OC[C@@H](O)CN(CCO)CCc2ccc(Cl)c(Cl)c2)cc1
Activity (Rattus norvegicus [1]): Active
half-life [8]: 36 min
IC50 [7]: 0.122 µM

CS(=O)(=O)Nc1ccc(OC[C@@H](O)CN(CCc2ccc(Cl)c(Cl)c2)Cc2ccccn2)cc1
half-life [8]: 36 min
IC50 [7]: 2.76 µM

CS(=O)(=O)Nc1ccc(OC[C@@H](O)CNCCc2ccc(Cl)c(F)c2)cc1
IC50 [5]: 1.91 µM
IC50 [6]: > 10 µM
IC50 [7]: 0.068 µM
